Data from ChEMBL document CHEMBL3091355, “Designing and synthesis of novel antimicrobial heterocyclic analogs of fatty acids” (2013).
Values after ≈ are worked out from the molar mass of the structure shown.

What was measured:
Format in all cases: functional
Klebsiella pneumoniae [1] = test: Antibacterial activity against Klebsiella pneumoniae clinical isolate after 24 hrs by broth micro dilution method
Escherichia coli [2] = test: Bactericidal activity against Escherichia coli ATCC 25922 after 18 to 24 hrs; settings: read-out: MBC99.9
Method in brief: (§1)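 MBC taken as the lowest concentration that killed the bacteria completely.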

Candida albicans [3] = test: Fungicidal activity against Candida albicans clinical isolate by micro dilution method
Candida parapsilosis [4] = test: Fungicidal activity against Candida parapsilosis by micro dilution method; settings: Lodderomyces parapsilosis
Candida parapsilosis [5] = test: Fungicidal activity against Candida parapsilosis clinical isolate by micro dilution method; settings: Lodderomyces parapsilosis
Candida dubliniensis [6] = test: Antifungal activity against Candida dubliniensis after 20 hrs by agar dilution method
Candida tropicalis [7] = test: Fungicidal activity against Candida tropicalis clinical isolate by micro dilution method
Candida parapsilosis [8] = test: Antifungal activity against Candida parapsilosis after 20 hrs by agar dilution method; settings: Lodderomyces parapsilosis
Klebsiella pneumoniae [9] = test: Bactericidal activity against Klebsiella pneumoniae clinical isolate after 18 to 24 hrs; settings: read-out: MBC99.9
Pseudomonas aeruginosa [10] = test: Antibacterial activity against Pseudomonas aeruginosa ATCC 27853 after 24 hrs by disc diffusion method
Method in brief: (§2)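 Disk diffusion on agar; activity measured as the halo zone of inhibition around the disk.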

Nakaseomyces glabratus [11] = test: Fungicidal activity against Candida glabrata by micro dilution method
Candida albicans [12] = test: Antifungal activity against Candida albicans clinical isolate after 20 hrs by agar dilution method
Candida albicans [13] = test: Fungicidal activity against Candida albicans by micro dilution method
Pseudomonas aeruginosa [14] = test: Bactericidal activity against Pseudomonas aeruginosa ATCC 27853 after 18 to 24 hrs; settings: read-out: MBC99.9; method in brief: as §1
Candida parapsilosis [15] = test: Antifungal activity against Candida parapsilosis clinical isolate after 20 hrs by agar dilution method; settings: Lodderomyces parapsilosis
Klebsiella pneumoniae [16] = test: Antibacterial activity against Klebsiella pneumoniae clinical isolate after 24 hrs by disc diffusion method
Nakaseomyces glabratus [17] = test: Antifungal activity against Candida glabrata after 20 hrs by agar dilution method
Streptococcus pyogenes [18] = test: Antibacterial activity against Streptococcus pyogenes clinical isolate after 24 hrs by broth micro dilution method
Streptococcus pyogenes [19] = test: Antibacterial activity against Streptococcus pyogenes clinical isolate after 24 hrs by disc diffusion method
Pseudomonas aeruginosa [20] = test: Antibacterial activity against Pseudomonas aeruginosa ATCC 27853 after 24 hrs by broth micro dilution method; settings: ATCC 27853, 24 h
Method in brief: (§3)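 MIC by broth microdilution; growth read visually and spectrophotometrically. MIC taken as the lowest concentration giving complete inhibition of bacterial growth.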

Pichia kudriavzevii [21] = test: Antifungal activity against Candida krusei after 20 hrs by agar dilution method
Candida tropicalis [22] = test: Antifungal activity against Candida tropicalis clinical isolate after 20 hrs by agar dilution method
Candida tropicalis [23] = test: Fungicidal activity against Candida tropicalis by micro dilution method
Pichia kudriavzevii [24] = test: Fungicidal activity against Candida krusei by micro dilution method
Escherichia coli [25] = test: Antibacterial activity against Escherichia coli ATCC 25922 after 24 hrs by disc diffusion method; method in brief: as §2
Streptococcus pyogenes [26] = test: Bactericidal activity against Streptococcus pyogenes clinical isolate after 18 to 24 hrs; settings: read-out: MBC99.9
Staphylococcus aureus [27] = test: Bactericidal activity against Staphylococcus aureus after 18 to 24 hrs; settings: read-out: MBC99.9; method in brief: as §1
Candida albicans [28] = test: Antifungal activity against Candida albicans after 20 hrs by agar dilution method
Method in brief: (§4)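 Clinical Candida isolates purified and subcultured on SC, SCC and PDA media before testing. Compounds were dissolved in DMSO as a stock, then diluted into solid PDA medium to final concentrations of 0.0312 to 256.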

Escherichia coli [29] = test: Antibacterial activity against Escherichia coli ATCC 25922 after 24 hrs by broth micro dilution method; settings: ATCC 25922, 24 h; method in brief: as §3
Candida tropicalis [30] = test: Antifungal activity against Candida tropicalis after 20 hrs by agar dilution method
Candida dubliniensis [31] = test: Fungicidal activity against Candida dubliniensis by micro dilution method
Staphylococcus aureus [32] = test: Antibacterial activity against Staphylococcus aureus after 24 hrs by disc diffusion method; method in brief: as §2
Staphylococcus aureus [33] = test: Antibacterial activity against Staphylococcus aureus after 24 hrs by broth micro dilution method; method in brief: as §3
Candida tropicalis [34] = test: Antifungal activity against fluconazole, itraconazole-resistant Candida tropicalis clinical isolate after 20 hrs by agar dilution method; method in brief: as §4
Candida albicans [35] = test: Antifungal activity against fluconazole, itraconazole-resistant Candida albicans clinical isolate after 20 hrs by agar dilution method; method in brief: as §4
Candida tropicalis [36] = test: Fungicidal activity against fluconazole, itraconazole-resistant Candida tropicalis clinical isolate by micro dilution method

Structure (SMILES)	MFC (Candida albicans [3]) [µg/mL]	MFC (Candida parapsilosis [4]) [µg/mL]	MFC (Candida parapsilosis [5]) [µg/mL]	MIC90 (Candida dubliniensis [6]) [µg/mL]	MFC (Candida tropicalis [7]) [µg/mL]	MIC90 (Candida parapsilosis [8]) [µg/mL]	diameter of the inhibition zone (DIZ) (Pseudomonas aeruginosa [10]) [mm]	MFC (Nakaseomyces glabratus [11]) [µg/mL]	MIC90 (Candida albicans [12]) [µg/mL]	MFC (Candida albicans [13]) [µg/mL]	MIC90 (Candida parapsilosis [15]) [µg/mL]	MIC90 (Nakaseomyces glabratus [17]) [µg/mL]	MIC90 (Pichia kudriavzevii [21]) [µg/mL]	MIC90 (Candida tropicalis [22]) [µg/mL]	MFC (Candida tropicalis [23]) [µg/mL]	MFC (Pichia kudriavzevii [24]) [µg/mL]	diameter of the inhibition zone (DIZ) (Escherichia coli [25]) [mm]	MIC90 (Candida albicans [28]) [µg/mL]	MIC90 (Candida tropicalis [30]) [µg/mL]	MFC (Candida dubliniensis [31]) [µg/mL]	other results
CCCc1cc(CCCCCCCCC(=O)O)on1	> 256	> 256	> 256	128 (≈ 479 µM)	> 256	128 (≈ 479 µM)	31.2	> 256	> 256	> 256	256 (≈ 957 µM)	128 (≈ 479 µM)	> 256	128 (≈ 479 µM)	> 256	> 256	25.7	> 256	> 256	256 (≈ 957 µM)	MIC (Klebsiella pneumoniae [1]): 50 µg/mL (≈ 187 µM); MBC (Escherichia coli [2]): 100 µg/mL (≈ 374 µM); MBC (Klebsiella pneumoniae [9]): > 100 µg/mL; MBC (Pseudomonas aeruginosa [14]): > 100 µg/mL; diameter of the inhibition zone (DIZ) (Klebsiella pneumoniae [16]): 18.3 mm; MIC (Streptococcus pyogenes [18]): 50 µg/mL (≈ 187 µM); diameter of the inhibition zone (DIZ) (Streptococcus pyogenes [19]): 21.6 mm; MIC (Pseudomonas aeruginosa [20]): 100 µg/mL (≈ 374 µM); MBC (Streptococcus pyogenes [26]): 100 µg/mL (≈ 374 µM); MBC (Staphylococcus aureus [27]): 100 µg/mL (≈ 374 µM); MIC (Escherichia coli [29]): 50 µg/mL (≈ 187 µM); diameter of the inhibition zone (DIZ) (Staphylococcus aureus [32]): 19.2 mm; MIC (Staphylococcus aureus [33]): 50 µg/mL (≈ 187 µM)
CCC(C)n1ncn(-c2ccc(N3CCN(c4ccc(OCC5COC(Cn6cncn6)(c6ccc(Cl)cc6Cl)O5)cc4)CC3)cc2)c1=O (stereo not given) [ITRACONAZOLE]	> 256	0.5 (≈ 0.709 µM)		> 256	> 256	0.6 (≈ 0.85 µM)		> 256	0.12 (≈ 0.17 µM)	> 256	0.25 (≈ 0.354 µM)	0.12 (≈ 0.17 µM)	0.6 (≈ 0.85 µM)	1 (≈ 1.42 µM)	> 256	0.12 (≈ 0.17 µM)		> 256	> 256	> 256	
CCCCCC1C(CCC)=NOC1CC[C@H](O)CCCCCCCC(=O)OC (stereo not given in full)	256 (≈ 644 µM)	> 256	> 256	128 (≈ 322 µM)	> 128	32 (≈ 80.5 µM)	31.8	128 (≈ 322 µM)	64 (≈ 161 µM)	> 256	128 (≈ 322 µM)	64 (≈ 161 µM)	128 (≈ 322 µM)	64 (≈ 161 µM)	> 256	> 256	26.5	128 (≈ 322 µM)	128 (≈ 322 µM)	> 256	MIC (Klebsiella pneumoniae [1]): 25 µg/mL (≈ 62.9 µM); MBC (Escherichia coli [2]): 100 µg/mL (≈ 252 µM); MBC (Klebsiella pneumoniae [9]): 100 µg/mL (≈ 252 µM); MBC (Pseudomonas aeruginosa [14]): 100 µg/mL (≈ 252 µM); diameter of the inhibition zone (DIZ) (Klebsiella pneumoniae [16]): 18.9 mm; MIC (Streptococcus pyogenes [18]): 25 µg/mL (≈ 62.9 µM); diameter of the inhibition zone (DIZ) (Streptococcus pyogenes [19]): 22.4 mm; MIC (Pseudomonas aeruginosa [20]): 50 µg/mL (≈ 126 µM); MBC (Streptococcus pyogenes [26]): 50 µg/mL (≈ 126 µM); MBC (Staphylococcus aureus [27]): 100 µg/mL (≈ 252 µM); MIC90 (Candida tropicalis [34]): > 256 µg/mL; MIC90 (Candida albicans [35]): > 256 µg/mL; MIC (Escherichia coli [29]): 25 µg/mL (≈ 62.9 µM); diameter of the inhibition zone (DIZ) (Staphylococcus aureus [32]): 20.8 mm; MIC (Staphylococcus aureus [33]): 25 µg/mL (≈ 62.9 µM)
O=C(O)c1cn(C2CC2)c2cc(N3CCNCC3)c(F)cc2c1=O [CIPROFLOXACIN]							32										27				diameter of the inhibition zone (DIZ) (Staphylococcus aureus [32]): 22 mm
CCCC1=NOC(CCCCCCCCC(=O)OC)C1 (stereo not given)	128 (≈ 452 µM)	> 256	> 256	> 256	128 (≈ 452 µM)	> 256	30.1	> 256	> 256	> 256	> 256	> 256	> 256	> 256	> 256	> 256	25.1	> 256	> 256	> 256	MIC (Klebsiella pneumoniae [1]): 100 µg/mL (≈ 353 µM); MBC (Escherichia coli [2]): > 100 µg/mL; MBC (Klebsiella pneumoniae [9]): > 100 µg/mL; MBC (Pseudomonas aeruginosa [14]): > 100 µg/mL; diameter of the inhibition zone (DIZ) (Klebsiella pneumoniae [16]): 17.1 mm; MIC (Streptococcus pyogenes [18]): 50 µg/mL (≈ 176 µM); diameter of the inhibition zone (DIZ) (Streptococcus pyogenes [19]): 20.2 mm; MIC (Pseudomonas aeruginosa [20]): 100 µg/mL (≈ 353 µM); MBC (Streptococcus pyogenes [26]): 100 µg/mL (≈ 353 µM); MBC (Staphylococcus aureus [27]): > 100 µg/mL; MIC (Escherichia coli [29]): 100 µg/mL (≈ 353 µM); diameter of the inhibition zone (DIZ) (Staphylococcus aureus [32]): 18.1 mm; MIC (Staphylococcus aureus [33]): 50 µg/mL (≈ 176 µM)
OC(Cn1cncn1)(Cn1cncn1)c1ccc(F)cc1F [FLUCONAZOLE]	> 256	32 (≈ 104 µM)	1 (≈ 3.27 µM)	2 (≈ 6.53 µM)	256 (≈ 836 µM)	4 (≈ 13.1 µM)		128 (≈ 418 µM)	8 (≈ 26.1 µM)	> 256	0.5 (≈ 1.63 µM)	8 (≈ 26.1 µM)	32 (≈ 104 µM)	16 (≈ 52.2 µM)	256 (≈ 836 µM)	> 256		> 256	32 (≈ 104 µM)	> 256	
CCCCCCCCC1C(CCC)=NOC1CCCCCCCC(=O)OC (stereo not given)	> 256	> 256	> 256	128 (≈ 335 µM)	> 256	> 256	31.3	> 256	128 (≈ 335 µM)	256 (≈ 671 µM)	128 (≈ 335 µM)	128 (≈ 335 µM)	> 256	128 (≈ 335 µM)	> 256	> 256	26.7	128 (≈ 335 µM)	128 (≈ 335 µM)	> 256	MIC (Klebsiella pneumoniae [1]): 25 µg/mL (≈ 65.5 µM); MBC (Escherichia coli [2]): 50 µg/mL (≈ 131 µM); MBC (Klebsiella pneumoniae [9]): 100 µg/mL (≈ 262 µM); MBC (Pseudomonas aeruginosa [14]): 50 µg/mL (≈ 131 µM); diameter of the inhibition zone (DIZ) (Klebsiella pneumoniae [16]): 18.5 mm; MIC (Streptococcus pyogenes [18]): 25 µg/mL (≈ 65.5 µM); diameter of the inhibition zone (DIZ) (Streptococcus pyogenes [19]): 22.3 mm; MIC (Pseudomonas aeruginosa [20]): 25 µg/mL (≈ 65.5 µM); MBC (Streptococcus pyogenes [26]): 50 µg/mL (≈ 131 µM); MBC (Staphylococcus aureus [27]): 100 µg/mL (≈ 262 µM); MIC90 (Candida tropicalis [34]): > 256 µg/mL; MFC (Candida tropicalis [36]): 128 µg/mL (≈ 335 µM); MIC90 (Candida albicans [35]): > 256 µg/mL; MIC (Escherichia coli [29]): 25 µg/mL (≈ 65.5 µM); diameter of the inhibition zone (DIZ) (Staphylococcus aureus [32]): 21.6 mm; MIC (Staphylococcus aureus [33]): 25 µg/mL (≈ 65.5 µM)
